Data set [1] concerns RAW264.7. Kind of data set: Antiinflammatory activity against LPS-stimulated mouse RAW264.7 cells assessed as inhibition of IL-6 accumulation at 10 uM pretreated for 2 hrs before LPS challenge after 22 hrs by ELISA relative to control. The class given is functional. The procedure, abridged: (§1)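 RAW 264.7 cells plated at 4.0 × 10⁵/plate at 37 °C, 5% CO₂, pretreated 2 h with compound or vehicle, then LPS added for 22 h. Secreted cytokine in media measured by ELISA and normalized to total protein of lysed cell pellets from parallel plates. Expressed as percent of LPS control; mean with SE from 3–5 independent experiments.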
Background: ELISA stands for enzyme-linked immunosorbent assay.

In data set [2] the test system is RAW264.7. Kind of data set: Antiinflammatory activity against LPS-stimulated mouse RAW264.7 cells assessed as inhibition of TNFalpha accumulation at 10 uM pretreated for 2 hrs before LPS challenge after 22 hrs by ELISA relative to control. Format: functional. Put shortly: as §1
Data set [3] relates to RAW264.7. Kind of data set: Antiinflammatory activity against LPS-stimulated mouse RAW264.7 cells assessed as inhibition of TNFalpha accumulation pretreated for 2 hrs before LPS challenge after 22 hrs by ELISA relative to control. The class given is functional, cell-based. Put shortly: (§2)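 Macrophages plated overnight at 4.0 × 10⁶/plate at 37 °C, 5% CO₂, and pretreated 2 h with compound at 1, 2.5, 5.0 and 10 (concentration series), then stimulated with LPS for 22 h. Cytokine in culture media quantified by ELISA and normalized to total cellular protein, measured after lysis in Tris–NP40–SDS buffer and protein assay.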

Data set [4] has as its system RAW264.7. Briefly: Antiinflammatory activity against LPS-stimulated mouse RAW264.7 cells assessed as inhibition of IL-6 accumulation pretreated for 2 hrs before LPS challenge after 22 hrs by ELISA relative to control. Format: functional, cell-based. Put shortly: as §2
Data set [5] concerns RAW264.7. Kind of data set: Cytotoxicity against LPS-stimulated mouse RAW264.7 cells at 10 uM pretreated for 2 hrs before LPS challenge after 22 hrs. The class given is cell-based. As to conditions: raw264.7, 22 h.

Drawing on ChEMBL document CHEMBL1156207, “Synthesis of mono-carbonyl analogues of curcumin and their effects on inhibition of cytokine release in LPS-stimulated RAW 264.7 macrophages” (Bioorg Med Chem, 2010), this text covers Activity and inhibition for 24 compounds.

Each structure is given as a SMILES string. Activity calls are given as the source filed them. The rule behind the calls is not given here.

On to `COc1ccc(/C=C2\CCC/C(=C\c3ccc(OC)cc3OC)C2=O)c(OC)c1`, for which the result in data set [1] and in data set [2] was inactive.

In the case of `O=C(/C=C/c1cc(F)ccc1F)/C=C/c1cc(F)ccc1F`, the result in data set [1] and in data set [2] was inactive.

With `COc1cc(OC)c(/C=C/C(=O)/C=C/c2c(OC)cc(OC)cc2OC)c(OC)c1`, the Activity in data set [1] came out at 60%. The result in data set [2] was Active.

`Cc1ccc(/C=C/C(=O)/C=C/c2ccc(C)cc2C)c(C)c1`: the Activity in data set [1] is on record as 60%. Also, the outcome in data set [2] was Active.

`O=C1/C(=C/c2cc(F)ccc2F)CC/C1=C\c1cc(F)ccc1F`: the outcome in data set [1] and in data set [2] was inactive.

Usually inhibition stands for how much of the control response was suppressed. Turning to `CN(C)CCCOc1ccc(/C=C2\CCC/C(=C\c3ccc(OCCCN(C)C)cc3)C2=O)cc1`, the inhibition entry in data set [3] and in data set [4] was “Dose-dependent effect” in each case. For the same compound, the inhibition at 10 µM turned out to be 97.1% in data set [1] (Mus musculus, RAW264.7) and 96.9% in data set [2]. In addition, in data set [5], the Activity entry was “Non-toxic”.

With `COc1cc(OC)c(/C=C2\CCC/C(=C\c3c(OC)cc(OC)cc3OC)C2=O)c(OC)c1`, in data set [1], the Activity stood at 60%. Further, in data set [2], the result was Active.

Regarding `Cc1ccc(/C=C2\CC/C(=C\c3ccc(C)cc3C)C2=O)c(C)c1`, in data set [1], the outcome was inactive. For the same compound, the outcome in data set [2] was Active.

For `O=C1/C(=C/c2c(F)cccc2F)CC/C1=C\c1c(F)cccc1F`, the outcome in data set [1] and in data set [2] was inactive.

`O=C1/C(=C/c2cccc(Cl)c2Cl)CC/C1=C\c1cccc(Cl)c1Cl`: the outcome in data set [1] and in data set [2] was inactive.

As to `COc1ccc(/C=C2\CC/C(=C\c3ccc(OC)cc3OC)C2=O)c(OC)c1`, the Activity in data set [1] turned out to be 60%. Also, the outcome in data set [2] was inactive.

In the case of `O=C(/C=C/c1ccccc1C(=O)O)/C=C/c1ccccc1C(=O)O`, the result in data set [1] and in data set [2] was inactive.

Consider `COc1ccc(/C=C/C(=O)/C=C/c2ccc(OC)cc2OC)c(OC)c1`, for which the Activity in data set [1] was 60%. Further, the outcome in data set [2] was Active.

`O=C1/C(=C/c2cccc(Cl)c2Cl)CCC/C1=C\c1cccc(Cl)c1Cl`: the result in data set [1] and in data set [2] was inactive.

Consider `O=C1/C(=C/c2c(F)cccc2F)CCC/C1=C\c1c(F)cccc1F`, for which the outcome in data set [1] and in data set [2] was inactive.

`O=C(/C=C/c1c(F)cccc1F)/C=C/c1c(F)cccc1F`: the inhibition result in data set [3] and in data set [4] was “Dose-dependent effect” throughout. The Activity is 60% in data set [1] and “Non-toxic” in data set [5]. For the same compound, in data set [2], the outcome was Active.

`Cc1ccc(/C=C2\CCC/C(=C\c3ccc(C)cc3C)C2=O)c(C)c1`: the result in data set [1] and in data set [2] was inactive.

As for `O=C1/C(=C/c2ccc(Cl)cc2Cl)CCC/C1=C\c1ccc(Cl)cc1Cl`, the result in data set [1] and in data set [2] was inactive.

As for `O=C(/C=C/c1ccc(Cl)cc1Cl)/C=C/c1ccc(Cl)cc1Cl`, the result in data set [1] and in data set [2] was inactive.

Turning to `COc1cc(OC)c(/C=C2\CC/C(=C\c3c(OC)cc(OC)cc3OC)C2=O)c(OC)c1`, the outcome in data set [1] and in data set [2] was inactive.

On to `O=C1/C(=C/c2ccc(Cl)cc2Cl)CC/C1=C\c1ccc(Cl)cc1Cl`, for which the result in data set [1] and in data set [2] was inactive.

Turning to `O=C1/C(=C/c2cc(F)ccc2F)CCC/C1=C\c1cc(F)ccc1F`, the result in data set [1] and in data set [2] was inactive.

On to `O=C1/C(=C/c2ccccc2C(=O)O)CC/C1=C\c1ccccc1C(=O)O`, for which the Activity in data set [1] amounted to 60%. Moreover, in data set [2], the result was inactive.

With `O=C1/C(=C\c2ccccc2C(=O)O)CCC/C1=C\c1ccccc1C(=O)O`, the outcome in data set [1] and in data set [2] was inactive.
